According to ChEMBL document CHEMBL1154186, “Synthesis, kinase inhibitory potencies, and in vitro antiproliferative evaluation of new Pim kinase inhibitors” (J Med Chem, 2009):

Legend:
[1] = biological target: Glycogen synthase kinase-3 beta (Homo sapiens) (UniProt P49841); assay: Inhibition of GSK3-beta assessed as residual enzyme activity at 10 uM relative to untreated control
Outline: (§1)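 Radiometric filter-binding assay at 21 °C for 30 min. Mix: 50 mM Tris/HCl pH 7.5, 0.1 mM EGTA, 0.1% 2-mercaptoethanol, 10 mM Mg acetate and [γ-33P]ATP (800 cpm/pmol) at 5 µM. Stopped with orthophosphoric acid and spotted on P81. Compound at 10 µM; activity given as % remaining versus no-inhibitor control, duplicates. Kinases human full-length unless noted.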

[2] = biological target: Calcium/calmodulin-dependent protein kinase type 1 (Homo sapiens) (UniProt Q14012); assay: Inhibition of CaMK1 assessed as residual enzyme activity at 10 uM relative to untreated control
Chain of Calcium/calmodulin-dependent protein kinase type 1 (Homo sapiens) (Q14012 whole entry, looked up): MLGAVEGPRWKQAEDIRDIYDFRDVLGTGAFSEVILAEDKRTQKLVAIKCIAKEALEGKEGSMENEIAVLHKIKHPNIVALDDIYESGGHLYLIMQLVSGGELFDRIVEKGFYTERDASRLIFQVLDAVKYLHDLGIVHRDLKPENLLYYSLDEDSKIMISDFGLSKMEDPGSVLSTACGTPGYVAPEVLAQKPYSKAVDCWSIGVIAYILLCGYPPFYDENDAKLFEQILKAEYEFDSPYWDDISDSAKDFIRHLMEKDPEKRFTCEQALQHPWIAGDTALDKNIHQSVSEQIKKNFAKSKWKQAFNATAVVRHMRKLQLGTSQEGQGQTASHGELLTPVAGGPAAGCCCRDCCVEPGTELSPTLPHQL

[3] = biological target: Maternal embryonic leucine zipper kinase (Homo sapiens) (UniProt Q14680); assay: Inhibition of MELK assessed as residual enzyme activity at 10 uM relative to untreated control
Chain of Maternal embryonic leucine zipper kinase (Homo sapiens) (Q14680 whole entry, looked up): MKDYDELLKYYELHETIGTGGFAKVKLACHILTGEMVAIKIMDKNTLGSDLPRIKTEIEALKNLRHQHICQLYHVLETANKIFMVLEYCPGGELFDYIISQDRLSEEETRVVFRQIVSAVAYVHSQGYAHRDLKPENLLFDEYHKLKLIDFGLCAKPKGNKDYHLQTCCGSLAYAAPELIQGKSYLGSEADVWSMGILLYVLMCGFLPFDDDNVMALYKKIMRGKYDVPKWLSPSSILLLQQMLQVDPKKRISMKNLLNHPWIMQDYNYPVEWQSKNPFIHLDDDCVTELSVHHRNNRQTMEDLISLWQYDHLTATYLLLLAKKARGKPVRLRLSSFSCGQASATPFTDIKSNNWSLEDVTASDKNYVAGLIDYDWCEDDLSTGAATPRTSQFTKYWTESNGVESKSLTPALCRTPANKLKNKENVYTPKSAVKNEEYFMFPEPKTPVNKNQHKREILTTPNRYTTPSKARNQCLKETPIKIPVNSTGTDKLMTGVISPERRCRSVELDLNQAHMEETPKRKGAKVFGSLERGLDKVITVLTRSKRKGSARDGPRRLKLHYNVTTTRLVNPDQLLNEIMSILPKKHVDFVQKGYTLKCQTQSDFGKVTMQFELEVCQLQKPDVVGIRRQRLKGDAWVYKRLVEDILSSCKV
Outline: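 Assayed with [γ-33P]ATP at 50 µM and 10 mM Mg acetate in 50 mM Tris/HCl pH 7.5, 0.1 mM EGTA, 0.1% 2-mercaptoethanol, 30 min, 21 °C. Phosphoric acid stop, P81 filter capture. ERK2 and Lck are mouse; AMPK is rat. 10 µM compound; % activity remaining relative to control without inhibitor, duplicates.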

[4] = biological target: Proto-oncogene tyrosine-protein kinase Src (Homo sapiens) (UniProt P12931); assay: Inhibition of Src assessed as residual enzyme activity at 10 uM relative to untreated control
Chain of Proto-oncogene tyrosine-protein kinase Src (Homo sapiens) (P12931 2-536 limits assumed): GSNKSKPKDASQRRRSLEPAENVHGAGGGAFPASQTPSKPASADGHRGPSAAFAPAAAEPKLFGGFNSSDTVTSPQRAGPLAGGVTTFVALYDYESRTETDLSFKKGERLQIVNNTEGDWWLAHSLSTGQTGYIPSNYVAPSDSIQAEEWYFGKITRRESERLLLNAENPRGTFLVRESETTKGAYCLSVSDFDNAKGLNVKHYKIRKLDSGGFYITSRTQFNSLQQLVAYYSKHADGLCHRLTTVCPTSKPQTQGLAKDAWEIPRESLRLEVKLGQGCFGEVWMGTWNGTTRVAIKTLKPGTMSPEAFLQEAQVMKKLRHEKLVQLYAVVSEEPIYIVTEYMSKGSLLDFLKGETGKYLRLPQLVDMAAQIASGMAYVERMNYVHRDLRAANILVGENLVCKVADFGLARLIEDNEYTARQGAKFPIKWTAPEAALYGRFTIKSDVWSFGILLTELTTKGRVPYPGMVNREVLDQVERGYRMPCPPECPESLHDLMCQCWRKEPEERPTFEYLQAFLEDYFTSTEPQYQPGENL

[5] = biological target: Protein kinase C zeta type (Homo sapiens) (UniProt Q05513); assay: Inhibition of PKCzeta assessed as residual enzyme activity at 10 uM relative to untreated control
Chain of Protein kinase C zeta type (Homo sapiens) (Q05513 whole entry, looked up): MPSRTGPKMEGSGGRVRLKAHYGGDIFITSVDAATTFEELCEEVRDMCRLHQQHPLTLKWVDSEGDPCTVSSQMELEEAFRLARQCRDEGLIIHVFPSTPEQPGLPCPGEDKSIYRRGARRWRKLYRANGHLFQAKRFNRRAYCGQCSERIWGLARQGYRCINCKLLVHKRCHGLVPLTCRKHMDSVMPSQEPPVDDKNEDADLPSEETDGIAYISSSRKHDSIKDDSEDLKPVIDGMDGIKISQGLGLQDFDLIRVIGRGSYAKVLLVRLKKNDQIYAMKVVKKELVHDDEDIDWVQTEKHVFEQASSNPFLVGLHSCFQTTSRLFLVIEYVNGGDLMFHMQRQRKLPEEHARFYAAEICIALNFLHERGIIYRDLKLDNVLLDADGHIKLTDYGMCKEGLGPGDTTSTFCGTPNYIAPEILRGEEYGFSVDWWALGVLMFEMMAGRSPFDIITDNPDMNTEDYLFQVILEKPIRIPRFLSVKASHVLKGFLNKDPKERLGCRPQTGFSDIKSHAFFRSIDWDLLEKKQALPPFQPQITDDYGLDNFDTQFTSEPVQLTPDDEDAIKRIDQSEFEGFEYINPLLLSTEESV

[6] = biological target: Cyclin-dependent kinase 2/cyclin A (Homo sapiens) (UniProt P24941+P20248+P78396); assay: Inhibition of CDK2/Cyclin A assessed as residual enzyme activity at 10 uM relative to untreated control; assay type: protein-complex assay
Outline: (§2)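 Kinases of human origin, except CK1δ, which is rat. Run in 50 mM Tris/HCl pH 7.5, 0.1 mM EGTA, 0.1% 2-mercaptoethanol and 10 mM Mg acetate, with [γ-33P]ATP at 20 µM, 30 min at 21 °C. Acid-stopped and captured on P81 filters. Compound tested at 10 µM; residual % of uninhibited control, duplicate determinations.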

[7] = Inhibition of CK2 assessed as residual enzyme activity at 10 uM relative to untreated control; outline: as §1
[8] = biological target: T1, Serine/threonine-protein kinase 3 (Homo sapiens) (UniProt Q13188); assay: Inhibition of MST2 assessed as residual enzyme activity at 10 uM relative to untreated control; outline: as §2
T1 sequence (whole entry): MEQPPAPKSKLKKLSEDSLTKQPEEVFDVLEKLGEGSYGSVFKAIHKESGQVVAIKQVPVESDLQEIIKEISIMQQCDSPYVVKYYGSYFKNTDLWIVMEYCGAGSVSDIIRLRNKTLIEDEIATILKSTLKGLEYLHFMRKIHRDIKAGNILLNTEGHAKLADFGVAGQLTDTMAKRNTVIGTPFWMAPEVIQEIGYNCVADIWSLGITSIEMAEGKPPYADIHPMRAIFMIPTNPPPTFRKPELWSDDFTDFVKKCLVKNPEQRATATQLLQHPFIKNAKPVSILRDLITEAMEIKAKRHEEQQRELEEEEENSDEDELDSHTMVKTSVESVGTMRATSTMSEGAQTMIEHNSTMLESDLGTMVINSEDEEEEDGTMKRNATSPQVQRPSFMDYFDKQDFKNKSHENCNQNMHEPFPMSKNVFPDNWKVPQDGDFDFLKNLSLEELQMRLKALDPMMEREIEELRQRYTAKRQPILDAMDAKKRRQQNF

[9] = biological target: SRSF protein kinase 1 (Homo sapiens) (UniProt Q96SB4); assay: Inhibition of SRPK1 assessed as residual enzyme activity at 10 uM relative to untreated control
Chain of SRSF protein kinase 1 (Homo sapiens) (Q96SB4 whole entry): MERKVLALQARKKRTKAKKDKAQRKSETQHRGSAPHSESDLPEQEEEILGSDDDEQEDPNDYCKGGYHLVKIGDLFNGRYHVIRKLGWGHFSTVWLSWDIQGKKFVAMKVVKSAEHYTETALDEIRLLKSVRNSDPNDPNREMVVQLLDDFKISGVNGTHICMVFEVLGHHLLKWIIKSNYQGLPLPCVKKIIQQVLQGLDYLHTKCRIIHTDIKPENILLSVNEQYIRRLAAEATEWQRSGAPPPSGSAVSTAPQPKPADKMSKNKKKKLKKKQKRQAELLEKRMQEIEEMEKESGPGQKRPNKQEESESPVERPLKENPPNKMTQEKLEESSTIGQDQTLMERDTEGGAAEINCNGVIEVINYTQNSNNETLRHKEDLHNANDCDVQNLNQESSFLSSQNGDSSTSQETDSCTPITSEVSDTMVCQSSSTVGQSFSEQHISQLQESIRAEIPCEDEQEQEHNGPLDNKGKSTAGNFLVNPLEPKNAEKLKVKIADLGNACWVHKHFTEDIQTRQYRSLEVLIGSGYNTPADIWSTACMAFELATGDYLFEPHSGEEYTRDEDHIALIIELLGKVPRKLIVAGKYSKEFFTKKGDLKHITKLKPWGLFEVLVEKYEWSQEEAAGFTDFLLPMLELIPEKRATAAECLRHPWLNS

[10] = biological target: T2, Serine/threonine-protein kinase Chk1 (Homo sapiens) (UniProt O14757); assay: Inhibition of CHK1 assessed as residual enzyme activity at 10 uM relative to untreated control; outline: as §2
T2 sequence (whole entry): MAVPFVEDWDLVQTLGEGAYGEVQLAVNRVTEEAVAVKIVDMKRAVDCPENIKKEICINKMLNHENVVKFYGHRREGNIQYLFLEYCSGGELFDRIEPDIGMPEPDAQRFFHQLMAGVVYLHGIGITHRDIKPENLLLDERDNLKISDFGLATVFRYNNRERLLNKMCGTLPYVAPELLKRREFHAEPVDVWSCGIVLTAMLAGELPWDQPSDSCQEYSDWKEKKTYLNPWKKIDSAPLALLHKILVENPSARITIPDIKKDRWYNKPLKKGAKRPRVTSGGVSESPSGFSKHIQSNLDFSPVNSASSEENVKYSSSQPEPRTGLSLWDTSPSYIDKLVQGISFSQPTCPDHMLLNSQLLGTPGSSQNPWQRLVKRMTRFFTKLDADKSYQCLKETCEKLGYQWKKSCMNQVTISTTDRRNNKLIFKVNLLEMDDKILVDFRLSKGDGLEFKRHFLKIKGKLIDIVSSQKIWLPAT

[11] = biological target: RAC-alpha serine/threonine-protein kinase (Homo sapiens) (UniProt P31749); assay: Inhibition of PKBalpha assessed as residual enzyme activity at 10 uM relative to untreated control; outline: as §1
Chain of RAC-alpha serine/threonine-protein kinase (Homo sapiens) (P31749 whole entry): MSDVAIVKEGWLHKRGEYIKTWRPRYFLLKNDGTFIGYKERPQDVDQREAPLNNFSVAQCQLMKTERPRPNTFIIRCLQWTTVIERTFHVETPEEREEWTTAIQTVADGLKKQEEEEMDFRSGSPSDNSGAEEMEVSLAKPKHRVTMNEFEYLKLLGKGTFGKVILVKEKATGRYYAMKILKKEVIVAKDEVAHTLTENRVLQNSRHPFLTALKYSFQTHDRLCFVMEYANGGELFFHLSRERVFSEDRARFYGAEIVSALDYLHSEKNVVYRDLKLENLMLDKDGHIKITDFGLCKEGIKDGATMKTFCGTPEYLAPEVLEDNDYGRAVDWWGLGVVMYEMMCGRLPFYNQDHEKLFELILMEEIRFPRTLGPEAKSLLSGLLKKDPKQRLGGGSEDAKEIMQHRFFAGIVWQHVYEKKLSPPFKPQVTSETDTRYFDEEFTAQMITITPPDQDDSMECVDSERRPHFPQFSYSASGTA

[12] = Inhibition of PKA assessed as residual enzyme activity at 10 uM relative to untreated control
Outline: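 PKA (5-20 m-units) was assayed in 8 mM Mops pH 7.5 and 0.2 mM EDTA, with LRRASLG at 300 µM and [γ-33P]ATP at 20 µM plus 10 mM Mg acetate, 30 min at 21 °C, then P81 filter capture. Compound at 10 µM; % residual activity versus uninhibited control, duplicates.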

[13] = test system: ROCK2 (Rattus norvegicus); assay: Inhibition of ROCK2 assessed as residual enzyme activity at 10 uM relative to untreated control

Chain of Glycogen synthase kinase-3 beta (Homo sapiens) (P49841 whole entry, looked up): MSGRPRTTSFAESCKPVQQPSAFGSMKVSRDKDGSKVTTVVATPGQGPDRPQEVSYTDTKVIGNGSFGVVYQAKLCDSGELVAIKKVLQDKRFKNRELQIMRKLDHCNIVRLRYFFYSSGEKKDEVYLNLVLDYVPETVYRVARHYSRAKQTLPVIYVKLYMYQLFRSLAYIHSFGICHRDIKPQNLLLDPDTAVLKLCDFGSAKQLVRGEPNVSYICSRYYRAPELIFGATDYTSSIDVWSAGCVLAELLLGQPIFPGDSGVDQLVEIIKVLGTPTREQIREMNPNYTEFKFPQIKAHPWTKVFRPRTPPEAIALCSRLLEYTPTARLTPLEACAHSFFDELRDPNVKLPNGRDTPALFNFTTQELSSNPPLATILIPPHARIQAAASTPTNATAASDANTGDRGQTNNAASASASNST

Activity [1] [%]	Activity [2] [%]	Activity [3] [%]	Activity [4] [%]	Activity [5] [%]	Activity [6] [%]	Activity [7] [%]	Activity [8] [%]	Activity [9] [%]	Activity [10] [%]	Activity [11] [%]	Activity [12] [%]	Activity [13] [%]	Compound
88	71	61	85	83	74	62	63	84	97	96	60	–	O=Cc1c[nH]c2c1ccc1c3ccccc3[nH]c12
111	29	93	98	91	97	91	82	90	123	120	95	86	c1ccc2c(c1)[nH]c1c2ccc2cc[nH]c21
102	80	82	102	87	95	96	77	94	112	110	96	89	c1ccc2c(c1)[nH]c1c3cc[nH]c3ccc21
96	36	89	99	91	109	98	96	93	101	112	83	86	O=Cc1c[nH]c2ccc3c4ccccc4[nH]c3c12
